Test system: U2OS
Assay: Multiplex assay against U2OS
Format: toxicity, cell-based
Details: human
Summary of the method: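 With compound added, live cells were imaged on a CQ1 microscope at 37°C and 5% CO2; staining with Hoechst33342, BioTracker Green Microtubule Cytoskeleton Dye, MitoTracker Red and Annexin V Alexa Fluor 680 had been done at seeding. The CellPathfinder machine-learning gating scheme split cells into Hoechst high-intensity objects or normal cells, normal cells into healthy, pyknosed or fragmented nuclei, and pyknosed cells into mitotic or apoptotic. The tubulin, mitochondrial-mass and membrane-permeability phenotypes are per cents of healthy-nucleus cells.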

[1] = 12 h, 1 µM, compound concentration 1 uM, replicate 1
[2] = 12 h, 1 µM, compound concentration 1 uM, replicate 2
[3] = 12 h, 10 µM, compound concentration 10 uM, replicate 1
[4] = 12 h, 10 µM, compound concentration 10 uM, replicate 2
[5] = 24 h, 1 µM, compound concentration 1 uM, replicate 1
[6] = 24 h, 1 µM, compound concentration 1 uM, replicate 2
[7] = 24 h, 10 µM, compound concentration 10 uM, replicate 1
[8] = 24 h, 10 µM, compound concentration 10 uM, replicate 2
[9] = 48 h, 1 µM, compound concentration 1 uM, replicate 1
[10] = 48 h, 1 µM, compound concentration 1 uM, replicate 2
[11] = 48 h, 10 µM, compound concentration 10 uM, replicate 1
[12] = 48 h, 10 µM, compound concentration 10 uM, replicate 2

## Cl.Clc1ccc2nsnc2c1NC1=NCCN1 [TIZANIDINE HYDROCHLORIDE]
[1]
  Population Apoptotic (%): 82%
  Population Fragmented Nuclei (%): 20%
  Population Healthy Nuclei (%): 73%
  Population Hoechst High Intensity Objects (%): 2%
  Population Membrane Permeable-Phenotype (%): 6%
  Population Mitochondria Different-Phenotype (%): 1%
  Population Mitotic Cells (%): 17%
  Population Normal (%): 97%
  Population Pyknosed Nuclei (%): 5%
  Population Tubulin-Different-Phenotype (%): 2%
  Total Cell Count: 306
[2]
  Population Apoptotic (%): 85%
  Population Fragmented Nuclei (%): 10%
  Population Healthy Nuclei (%): 78%
  Population Hoechst High Intensity Objects (%): 1%
  Population Membrane Permeable-Phenotype (%): 3%
  Population Mitochondria Different-Phenotype (%): 2%
  Population Mitotic Cells (%): 14%
  Population Normal (%): 98%
  Population Pyknosed Nuclei (%): 10%
  Population Tubulin-Different-Phenotype (%): 3%
  Total Cell Count: 140
[3]
  Population Apoptotic (%): 77%
  Population Fragmented Nuclei (%): 31%
  Population Healthy Nuclei (%): 61%
  Population Hoechst High Intensity Objects (%): 2%
  Population Membrane Permeable-Phenotype (%): 7%
  Population Mitochondria Different-Phenotype (%): 2%
  Population Mitotic Cells (%): 22%
  Population Normal (%): 97%
  Population Pyknosed Nuclei (%): 6%
  Population Tubulin-Different-Phenotype (%): 2%
  Total Cell Count: 280
[4]
  Population Apoptotic (%): 90%
  Population Fragmented Nuclei (%): 22%
  Population Healthy Nuclei (%): 66%
  Population Membrane Permeable-Phenotype (%): 14%
  Population Mitochondria Different-Phenotype (%): 7%
  Population Mitotic Cells (%): 10%
  Population Pyknosed Nuclei (%): 10%
  Population Tubulin-Different-Phenotype (%): 15%
  Total Cell Count: 98
[5]
  Population Apoptotic (%): 90%
  Population Fragmented Nuclei (%): 19%
  Population Healthy Nuclei (%): 72%
  Population Hoechst High Intensity Objects (%): 0%
  Population Membrane Permeable-Phenotype (%): 4%
  Population Mitochondria Different-Phenotype (%): 2%
  Population Mitotic Cells (%): 9%
  Population Normal (%): 99%
  Population Pyknosed Nuclei (%): 8%
  Population Tubulin-Different-Phenotype (%): 5%
  Total Cell Count: 381
[6]
  Population Apoptotic (%): 89%
  Population Fragmented Nuclei (%): 15%
  Population Healthy Nuclei (%): 73%
  Population Hoechst High Intensity Objects (%): 4%
  Population Membrane Permeable-Phenotype (%): 7%
  Population Mitochondria Different-Phenotype (%): 4%
  Population Mitotic Cells (%): 10%
  Population Normal (%): 95%
  Population Pyknosed Nuclei (%): 11%
  Population Tubulin-Different-Phenotype (%): 6%
  Total Cell Count: 172
[7]
  Population Apoptotic (%): 65%
  Population Fragmented Nuclei (%): 29%
  Population Healthy Nuclei (%): 62%
  Population Hoechst High Intensity Objects (%): 2%
  Population Membrane Permeable-Phenotype (%): 4%
  Population Mitochondria Different-Phenotype (%): 1%
  Population Mitotic Cells (%): 34%
  Population Normal (%): 97%
  Population Pyknosed Nuclei (%): 8%
  Population Tubulin-Different-Phenotype (%): 1%
  Total Cell Count: 327
[8]
  Population Apoptotic (%): 86%
  Population Fragmented Nuclei (%): 25%
  Population Healthy Nuclei (%): 61%
  Population Membrane Permeable-Phenotype (%): 12%
  Population Mitochondria Different-Phenotype (%): 7%
  Population Mitotic Cells (%): 13%
  Population Pyknosed Nuclei (%): 13%
  Population Tubulin-Different-Phenotype (%): 11%
  Total Cell Count: 118
[9]
  Population Apoptotic (%): 86%
  Population Fragmented Nuclei (%): 11%
  Population Healthy Nuclei (%): 80%
  Population Hoechst High Intensity Objects (%): 1%
  Population Membrane Permeable-Phenotype (%): 2%
  Population Mitochondria Different-Phenotype (%): 1%
  Population Mitotic Cells (%): 13%
  Population Normal (%): 98%
  Population Pyknosed Nuclei (%): 7%
  Population Tubulin-Different-Phenotype (%): 2%
  Total Cell Count: 512
[10]
  Population Apoptotic (%): 90%
  Population Fragmented Nuclei (%): 17%
  Population Healthy Nuclei (%): 74%
  Population Hoechst High Intensity Objects (%): 3%
  Population Membrane Permeable-Phenotype (%): 5%
  Population Mitochondria Different-Phenotype (%): 2%
  Population Mitotic Cells (%): 9%
  Population Normal (%): 96%
  Population Pyknosed Nuclei (%): 8%
  Population Tubulin-Different-Phenotype (%): 3%
  Total Cell Count: 260
[11]
  Population Apoptotic (%): 93%
  Population Fragmented Nuclei (%): 18%
  Population Healthy Nuclei (%): 75%
  Population Hoechst High Intensity Objects (%): 2%
  Population Membrane Permeable-Phenotype (%): 5%
  Population Mitochondria Different-Phenotype (%): 1%
  Population Mitotic Cells (%): 6%
  Population Normal (%): 97%
  Population Pyknosed Nuclei (%): 6%
  Population Tubulin-Different-Phenotype (%): 3%
  Total Cell Count: 459
[12]
  Population Apoptotic (%): 76%
  Population Fragmented Nuclei (%): 22%
  Population Healthy Nuclei (%): 65%
  Population Hoechst High Intensity Objects (%): 4%
  Population Membrane Permeable-Phenotype (%): 15%
  Population Mitochondria Different-Phenotype (%): 5%
  Population Mitotic Cells (%): 23%
  Population Normal (%): 95%
  Population Pyknosed Nuclei (%): 11%
  Population Tubulin-Different-Phenotype (%): 7%
  Total Cell Count: 149
